Compound activity: PubChem, The Scripps Research Institute Molecular Screening Center
Sampled rows, rich in hits. Any-hit rate of the full collection: about 1.4%.
PLCg1 inh: blocks human PLC-gamma1 enzyme activity. P19174. purified PLC-gamma1, fluorogenic substrate, fluorescence. inhibition, % at 12.2 µM. 0.84% of 370,000 active. AID 720700; in the data active means inhibition above about 9.5%
DDE Tn7 FP inh: DD(E)-Tn7 binding inhibition, primary FP screen; AID 720508; 0.13% of 370,000 active; inhibition, % at 8.3 µM; FP displacement of FITC-Tn7 peptide from fibrin DD(E); 0% = median of compound wells per plate; P02675;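 active means inhibition above the mean of compounds falling within the control limits plus 3 SD of them, cut at about 14% in these data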
Target sequence (P02675 whole entry, looked up): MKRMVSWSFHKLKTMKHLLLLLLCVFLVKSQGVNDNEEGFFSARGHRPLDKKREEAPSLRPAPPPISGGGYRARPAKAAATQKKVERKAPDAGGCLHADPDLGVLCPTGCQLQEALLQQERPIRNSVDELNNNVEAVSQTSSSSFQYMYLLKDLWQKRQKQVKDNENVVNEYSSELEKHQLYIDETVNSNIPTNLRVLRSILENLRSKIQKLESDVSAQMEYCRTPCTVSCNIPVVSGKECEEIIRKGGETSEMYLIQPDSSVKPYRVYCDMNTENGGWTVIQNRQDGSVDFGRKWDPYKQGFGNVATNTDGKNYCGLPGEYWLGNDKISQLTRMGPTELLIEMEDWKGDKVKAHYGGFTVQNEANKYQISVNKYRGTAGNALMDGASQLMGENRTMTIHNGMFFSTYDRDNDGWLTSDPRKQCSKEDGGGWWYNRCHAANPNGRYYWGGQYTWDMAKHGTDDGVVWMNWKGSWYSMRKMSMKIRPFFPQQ
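Assay system: Fibrin-DD(E) protein isolated from polymerized human fibrin clots; read-out basis: percent inhibition; medium: Tris/NaCl/CaCl2 buffer, pH 7.8; signal: FP measurement; incubation: 10 min plus 3 h, room temperature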
PLCb3 inh: inhibitors of human phospholipase C beta3; Q01970; Purified PLC-beta3, fluorogenic substrate, fluorescence; inhibition, % at 12.2 µM; 0.18% of 370,000 active; AID 720704
DDE Tn6 FP inh: disrupts Tn6 cyclic peptide binding to fibrin D-Dimer-E complex | 0.21% of 370,000 active | AID 720509 | inhibition, % at 8.3 µM | Fibrin DD(E) TRITC-Tn6 fluorescence polarization displacement | P02675;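 active means inhibition above a per-campaign cutoff: mean of compounds within control limits plus 3 SD, cut at about 15% in these data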
DNA FID counter: fluorescent intercalator displacement, NS3 helicase counter-screen. DNA fluorescent intercalator displacement, fluorescence. inhibition, % at 7.9 µM. 0.17% of 290,000 active; in the data active means inhibition above about 37%;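 further: higher means more ethidium bromide displaced from hairpin DNA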
PLCg1 ctr: counter-screen for PLC-beta3 inhibitors: inhibitors of human PLC-gamma1; inhibition, % at 12.3 µM; purified PLC-gamma1, fluorogenic substrate, fluorescence; AID 743258; 3.1% of 3,300 active; shares compounds with PLCg1 inh; in the data active means inhibition above about 9.5%
PLCb3 confirm: human PLC-beta3 inhibition, confirmation | shares compounds with PLCg1 inh | purified PLC-beta3, fluorogenic substrate fluorescence | inhibition, % at 12.3 µM | 1% of 3,300 active | AID 743261
Each line names hits and unclear results; the compound was inactive in the other large screens (follow-up assays come after a bar, where shown). Unless noted, no stated cut-off is given here; in the data, active means inhibition above about 11%; inactive means the rest.

CCCNC(=O)c1cc(C2CCCCN2C(=O)c2ccc3c(c2)CCO3)on1 (configuration not stated)	PLCg1 inh 47.6 (no result: DNA FID counter) | PLCg1 ctr inactive | PLCb3 confirm inactive
CC1CCC(C(C)C)C(OCC(O)CN2CCCC(C)C2)C1 (configuration not stated)	none
COc1ccc(OC)c(S(=O)(=O)NCCCN2CCOCC2)c1	PLCg1 inh 12 (no result: DNA FID counter) | PLCg1 ctr inactive | PLCb3 confirm inactive
O=C(CCCN1C(=O)/C(=C/c2ccco2)SC1=S)Nc1cccc(C(=O)O)c1	PLCg1 inh 11 | PLCg1 ctr inactive | PLCb3 confirm inactive
C[C@@]12C(=O)N(Cc3ccc(Cl)cc3)CC(=O)N1[C@H]1c3ccccc3OC[C@@H]1[C@@H]2c1ccccc1	none (no result: DNA FID counter)
CCCC(C)C(=O)Nc1cc([N+](=O)[O-])ccc1F (configuration not stated)	PLCg1 inh 9.7 | PLCg1 ctr inactive | PLCb3 confirm inactive
C[C@@H](CO)NC(=O)c1ccc2c3n(nc2c1)-c1ccc(Cl)cc1CO3	none (no result: DNA FID counter)
CCc1ccc(C(=O)NNC(=O)c2ccc(OCC(=O)N3CCOCC3)c(OC)c2)cc1	PLCg1 inh 13 (no result: DNA FID counter) | PLCg1 ctr inactive | PLCb3 confirm inactive
CN(C)C(=O)CCc1nc(-c2ccc(C(C)(C)C)cc2)no1	PLCg1 inh 12 | PLCg1 ctr inactive | PLCb3 confirm inactive
CCN(c1ccccc1)S(=O)(=O)c1ccc(Oc2ccc([N+](=O)[O-])cc2)nc1	none (no result: DNA FID counter)
COc1cc(C(=O)OC(C)C(=O)NC(=O)NC2CCCCC2)ccc1OC(F)F (configuration not stated)	none (no result: DNA FID counter)
CCn1nnnc1SCC(=O)N1CCCc2ccccc21	PLCb3 inh 11 | PLCg1 ctr inactive | PLCb3 confirm inactive
CN1CCN(CCn2c(=S)[nH]c3ccccc3c2=O)CC1	none
Cc1ccc(OCc2nnc(NC(=O)OCC(C)C)s2)c(C)c1	none (no result: PLCg1 inh, DDE Tn7 FP inh, PLCb3 inh, DDE Tn6 FP inh)
CCOC(=O)C(C)C1(O)c2ccccc2-c2ncccc21 (configuration not stated)	PLCg1 inh 11.8 | PLCg1 ctr inactive | PLCb3 confirm inactive
O=C(Nc1ccccc1)c1cc(C2CCCCN2S(=O)(=O)c2ccccc2)on1 (configuration not stated)	PLCg1 inh 10.1 (no result: DNA FID counter) | PLCg1 ctr inactive | PLCb3 confirm inactive
CCN(CC)S(=O)(=O)c1ccc(N2CCOCC2)c(NS(=O)(=O)c2cc(C(C)(C)C)ccc2C)c1	PLCg1 inh 12 | PLCg1 ctr inactive | PLCb3 confirm inactive
O=C(CNCCC1=CCCCC1)Nc1ccccc1N1CCCCC1	PLCg1 inh 12 | PLCg1 ctr inactive | PLCb3 confirm inactive
Cc1cccc(NC(=O)N2CCC(n3nnc4cc(C)ccc43)CC2)c1	none
COc1ccccc1NC(=O)COc1ccc(/C=N/NC(=O)CSCc2ccc(Cl)cc2)cc1	PLCg1 inh 9.5 | PLCg1 ctr inactive | PLCb3 confirm inactive
CC(C)C[C@H]1COc2cc(N3CCN(Cc4ccccc4F)CC3)ccc2S(=O)(=O)N1	none (no result: DNA FID counter)
Cc1nn(CC(=O)NCCCN2CCN(C)CC2)c(=O)c2cc(-c3ccccc3)nn12	none
C/C(=N/NS(=O)(=O)c1ccc(F)cc1)c1ccncc1	none
Cn1c(=O)c2cc(NC(=S)NC3CC3)ccc2n1Cc1cccc(C(F)(F)F)c1	none (no result: DNA FID counter)
CN1CCN(C(=O)c2cnn(-c3ccccc3)c2NC(=O)c2ccc(Br)cc2)CC1	none
Cc1cc(C)c(S(=O)(=O)N2CCOCC2)c(C)c1N(C)S(=O)(=O)c1ccccc1	none
CCN(CC)S(=O)(=O)c1ccc(N=Nc2c(C)[nH]n(C(N)=S)c2=O)cc1	PLCg1 inh 10 | PLCg1 ctr inactive | PLCb3 confirm inactive
COC(=O)COc1nc(C)c2c(c1C#N)CC(C)(C)OC2	PLCb3 inh 11 | PLCg1 ctr inactive | PLCb3 confirm inactive
CCN(CC)c1ccc(C(=C2C=CC(=[N+](CC)CC)C=C2)c2ccccc2)cc1	none (no result: DNA FID counter)
O=C(O)c1ccc(Cl)cc1NC(=O)C1CCCO1 (configuration not stated)	PLCb3 inh 12 | PLCg1 ctr inactive | PLCb3 confirm inactive
Brc1ccc(CNc2nc3ccccc3n2CCN2CCCCC2)cc1	none
O=C(O/N=C1\CCCc2ccccc21)c1cccc(Cl)c1	PLCg1 inh 9.6, PLCb3 inh 11 | PLCg1 ctr inactive | PLCb3 confirm inactive
COc1ccc(CCNC(=O)CSc2ccccn2)cc1	none
COc1ccc(S(=O)(=O)N(CCc2ccccc2)CC(=O)NC(C)C)cc1	PLCg1 inh 11 | PLCg1 ctr inactive | PLCb3 confirm inactive
Cc1cccc(OCC(=O)N(C)c2c(N)n(Cc3ccccc3)c(=O)[nH]c2=O)c1C	none (no result: DNA FID counter)
Cc1cc(NC(=O)CN2CCN(C/C=C/c3ccccc3)CC2)c([N+](=O)[O-])cc1C	PLCg1 inh 9.5 | PLCg1 ctr inactive | PLCb3 confirm inactive
CC1(Cc2ccc(F)cc2)C(=O)Nc2ccc(S(=O)(=O)NC3CCCCC3)cc21 (configuration not stated)	PLCb3 inh 11 (no result: DNA FID counter) | PLCg1 ctr inactive | PLCb3 confirm inactive
CC(C)Nc1nc(NC(C)C)nc(N(C)n2cnnc2)n1	PLCg1 inh 9.9 | PLCg1 ctr inactive | PLCb3 confirm inactive
COc1ccc(CNC(=O)C[C@H]2C(=O)N(Cc3ccc(OC)cc3)C[C@@H]2Cc2ccccc2)cc1	PLCg1 inh 11 | PLCg1 ctr inactive | PLCb3 confirm inactive
CCCN(C(=O)COC(=O)CCOc1ccccc1C)c1c(N)n(Cc2ccccc2)c(=O)[nH]c1=O	none
Cc1cc(C(=O)Nc2ccccc2Cl)c2ccccc2n1	none
CCOc1cc(C)c(Cl)cc1S(=O)(=O)NC1CC(C)(C)NC(C)(C)C1	PLCg1 inh 10 | PLCg1 ctr inactive | PLCb3 confirm inactive
OC(CC1CC12c1ccccc1-c1ncccc12)(c1ccccc1)c1ccccc1 (configuration not stated)	none
CC1(C)OC2OC(COC(=O)c3ccc([N+](=O)[O-])cc3)C3OC(C)(C)OC3C2O1 (configuration not stated)	PLCg1 inh 11 | PLCg1 ctr inactive | PLCb3 confirm inactive
CC1CCN(c2c([N+](=O)[O-])c(=O)n(-c3ccccc3)c3ccccc23)CC1	none
Nc1ccc2nc3c(=O)n(CCc4ccccc4)c(=O)[nH]c3nc2c1	none
O=C(Nc1cccc([N+](=O)[O-])c1)Nc1ccc2c(c1)OCCO2	PLCg1 inh 10 | PLCg1 ctr inactive | PLCb3 confirm inactive
Cc1cc(C)cc(N(CC(=O)NC2CCCC2)S(=O)(=O)c2c(C)[nH]c(=O)[nH]c2=O)c1	PLCg1 inh 11 | PLCg1 ctr inactive | PLCb3 confirm inactive
Nc1c(C(=O)N/N=C/c2ccc([N+](=O)[O-])cc2)cnn1-c1ccccc1	PLCg1 inh 10.5 | PLCg1 ctr inactive | PLCb3 confirm inactive
COc1ccc(Nc2nc(-c3cccs3)nc3ccccc23)c(OC)c1	none
Cc1ccc(NC(=O)c2cnccn2)cc1C	PLCg1 inh 11 | PLCg1 ctr inactive | PLCb3 confirm inactive
CCCN(CC(=O)Nc1cccc(S(N)(=O)=O)c1)CC(=O)Nc1ccc(F)c(F)c1F	none
